Type in all cases: functional, cell-based
For test [1], the system named is HT-29. Briefly: Inhibitory concentration against human colorectal carcinoma HT-29 cell lines. The gist of the method:
(§1)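 MTS assay. Cells (2000-10 000) seeded in RPMI-1640 and grown 24 h, then exposed to various concentrations for 72 h at 37 °C under 5% CO₂. MTS (2 mg/ml) with PMS (25 µM) added for 3 h at 37 °C, and formazan read at 490 nm. IC50 taken from dose-response curves of % growth vs untreated control.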

The subject of test [2] is K562. Briefly: Inhibitory concentration against human leukemia K562 cell lines. The gist of the method: as §1
Test [3] has as its system SW-620. Briefly: Inhibitory concentration against human colorectal carcinoma SW620 cell lines. A digest of the protocol: as §1
In test [4] the test system is MCF7. Nature of the test: Inhibitory concentration against human Breast cancer MCF-7 cell lines. The gist of the method:
as §1

The subject of test [5] is MCF7. Nature of the test: Inhibitory concentration against human breast cancer MCF-7 cell lines. The gist of the method: as §1

Here are results for seven compounds from ChEMBL document CHEMBL1145179, “Synthesis and enzyme-specific activation of carbohydrate-geldanamycin conjugates with potent anticancer activity” (J Med Chem, 2005).

Usually IC50 stands for the midpoint of a concentration-inhibition curve.

`COC1/C=C\C=C(/C)C(=O)NC2=CC(=O)C(NCCO[C@@H]3O[C@@H](CO)[C@@H](O)[C@H](O)[C@@H]3O)=C(C[C@@H](C)C[C@H](OC)[C@H](O)C(C)/C=C(\C)[C@@H]1OC(N)=O)C2=O` (stereo partly drawn): the IC50 in test [1] was 0.105 µM; in test [2], 0.381 µM; in test [3] it was 0.0702 µM; in test [4] it was 0.754 µM.

As for `COC1/C=C\C=C(/C)C(=O)NC2=CC(=O)C(NCCOCCO[C@@H]3O[C@@H](CO)[C@H](O)[C@H](O)[C@@H]3O)=C(C[C@@H](C)C[C@H](OC)[C@H](O)C(C)/C=C(\C)[C@@H]1OC(N)=O)C2=O` (stereo partly drawn), the IC50 in test [1] is > 13 µM; in test [2] it was > 15 µM; in test [3], > 11 µM; in test [4], > 22 µM.

Turning to `COC1/C=C\C=C(/C)C(=O)NC2=CC(=O)C(NCCCO[C@@H]3O[C@@H](CO)[C@H](O)[C@H](O)[C@@H]3O)=C(C[C@@H](C)C[C@H](OC)[C@H](O)C(C)/C=C(\C)[C@@H]1OC(N)=O)C2=O` (stereo partly drawn), the IC50 in test [1] was > 6 µM; in test [2], > 14 µM; in test [3] it was > 14 µM; in test [4], > 12 µM.

For the compound `COC1/C=C\C=C(/C)C(=O)NC2=CC(=O)C(NCCO[C@@H]3O[C@@H](CO)[C@H](O)[C@H](O)[C@@H]3O)=C(C[C@@H](C)C[C@H](OC)[C@H](O)C(C)/C=C(\C)[C@@H]1OC(N)=O)C2=O` (stereo partly drawn), the IC50 in test [1] was > 14 µM; in test [2] it was > 23 µM; in test [3], > 8 µM; in test [4] it was > 25 µM.

`COC1/C=C\C=C(/C)C(=O)NC2=CC(=O)C(NCCO[C@@H]3O[C@@H](CO)[C@@H](O[C@@H]4O[C@@H](CO)[C@H](O)[C@H](O)[C@@H]4O)[C@H](O)[C@@H]3O)=C(C[C@@H](C)C[C@H](OC)[C@H](O)C(C)/C=C(\C)[C@@H]1OC(N)=O)C2=O` (stereo partly drawn): the IC50 in test [1] was > 25 µM; in test [2] it was > 25 µM; in test [3], > 20 µM; in test [4] it was > 22 µM.

As to `COC1/C=C\C=C(/C)C(=O)NC2=CC(=O)C(NCCCCCO[C@@H]3O[C@@H](CO)[C@H](O)[C@H](O)[C@@H]3O)=C(C[C@@H](C)C[C@H](OC)[C@H](O)C(C)/C=C(\C)[C@@H]1OC(N)=O)C2=O` (stereo partly drawn), the IC50 was > 13 µM in test [1], > 19 µM in test [2], > 13 µM in test [3] and > 17 µM in test [4].

For `COC1=C2C[C@@H](C)C[C@H](OC)[C@H](O)[C@@H](C)/C=C(\C)[C@H](OC(N)=O)[C@@H](OC)/C=C\C=C(/C)C(=O)NC(=CC1=O)C2=O` [GELDANAMYCIN], the IC50 was 0.0245 µM in test [1], 0.0221 µM in test [2], 0.0062 µM in test [3] and 0.0065 µM in test [5].
